# Screening data from PubChem BioAssay.
# An excerpt weighted towards active compounds, which were near 2.9% of everything screened.
# M18AAP inhibitor = PfM18AAP inhibitors, malaria aminopeptidase, primary screen, biochemical, QFRET, recombinant enzyme | H-Glu-NHMec fluorogenic cleavage | inhibition, % at 7.35 µM | 1.2% of 290,000 active;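 active means inhibition above the campaign mean inhibition over all tested compounds plus 3 SD, cut at about 28% in these data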;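 further: 0% = plate median of test compound wells and 100% = 2 mM ZnCl2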
# RanGTP-Imp inh = inhibitors of RanGTP-importin-beta interaction, primary screen, biochemical, FRET, CFP-Ran, YFP-importin-beta, homogeneous; inhibition, % (test concentration not listed); Ran GTPase (GTP-bound) - importin-beta complex; AID 2216, 2009; 1.1% of 300,000 active; cell-free CFP-Ran/YFP-importin-beta FRET ratio;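 active means more than half of the replicate wells show a fall in the fluorescence ratio signal beyond about 16%, limit read from the data, passing the limit was not always enough; inconclusive means exactly half of the replicate wells pass the set limit; inactive means fewer than half of replicates pass the limit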;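 further: 0% = DMSO wells and 100% = Ran loaded with GDP instead of GTP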
# Runt-CBFb FRET = inhibitors of RUNX1 Runt–CBFb binding, primary screen, biochemical, FRET, Cerulean-Runt, Venus-CBFb, uHTS. inhibition, % at 20 µM. Cerulean-Runt/Venus-CBFb FRET ratio 530/480, 1 h. AID 1496, 2009. 0.46% of 220,000 active;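 active means inhibition over about 50% at 20 µM in the single-dose screen, limit read from the data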;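 further: 0% = DMSO wells and 100% = excess unlabeled CBFb competitor control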
#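 Measured by: fluorescence energy transfer, 422 nm excitation, 530/480 nm emission; Assay system: Cerulean-Runt domain; Medium: Tris pH 7.5 buffer with BSA; Measure: loss of energy transfer signal; Controls: 5 µM unlabeled CBFb as full-inhibition high control; Incubation: protein complex preformed 1 h, compound exposure 1 h, room temperature, dark.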
# Hck Nef HTS = inhibitors of Nef-activated human Hck kinase, primary screen, biochemical, Z-Lyte FRET, 384-well, Hck-YEEI; Recombinant Hck-YEEI plus Nef, Z-Lyte FRET kinase assay; 0.68% of 220,000 active; Tyrosine-protein kinase HCK (Homo sapiens), P08631; inhibition, % at 20 µM;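 active means Hck-Nef kinase inhibition above about 50%, limit read from the data; inactive means inhibition below that limit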;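 further: 0% = DMSO with Hck plus Nef and 100% = Hck alone without Nef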
# Target sequence (P08631 whole entry, looked up): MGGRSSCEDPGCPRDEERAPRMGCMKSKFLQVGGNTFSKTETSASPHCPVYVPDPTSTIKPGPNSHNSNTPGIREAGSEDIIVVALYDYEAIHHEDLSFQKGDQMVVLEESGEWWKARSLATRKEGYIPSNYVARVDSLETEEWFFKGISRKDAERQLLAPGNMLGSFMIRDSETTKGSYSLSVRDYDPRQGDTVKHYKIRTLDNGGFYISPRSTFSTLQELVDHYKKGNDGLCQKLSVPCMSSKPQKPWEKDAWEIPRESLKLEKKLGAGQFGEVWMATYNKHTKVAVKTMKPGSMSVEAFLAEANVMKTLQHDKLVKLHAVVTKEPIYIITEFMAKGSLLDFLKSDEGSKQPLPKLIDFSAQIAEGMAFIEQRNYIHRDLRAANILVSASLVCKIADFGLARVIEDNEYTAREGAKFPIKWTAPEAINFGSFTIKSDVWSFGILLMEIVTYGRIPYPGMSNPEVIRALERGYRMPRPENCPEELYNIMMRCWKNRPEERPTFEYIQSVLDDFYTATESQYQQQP
# RBBP9 inh = human RBBP9 inhibitors, primary screen, biochemical, fluorescence polarization, FP-Rh probe, HTS | Serine hydrolase RBBP9 (Homo sapiens), O75884 | recombinant RBBP9 | inhibition, % at 7.94 µM | 0.2% of 220,000 active | AID 1515, 2009;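 active means inhibition above the campaign mean of all tested compounds plus 3 SD, cut at about 14% in these data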;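 further: plate controls were DMSO wells with RBBP9 for no effect and wells lacking RBBP9 protein for full effect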
#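 system = RBBP9 protein | input = RBBP9 at 2.5 µM in dispensed solution, before mixing | measured by = fluorescence polarization (mP), excitation 525 nm, emission 598 nm | incubation = enzyme-compound preincubation 30 min, then probe labeling 45 min, 25 °C | buffer or medium = Tris-NaCl-Pluronic buffer, pH 8.0 | compound = single dose 7.94 µM | also added = FP-Rh probe, 375 nM dispensing solution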
# Runt-SMMHC FRET = inhibitors of RUNX1 Runt–CBFb-SMMHC binding, primary screen, biochemical, FRET, Cerulean-Runt, Venus-CBFb-SMMHC, uHTS. Runt-related transcription factor 1 (Homo sapiens) + Core-binding factor subunit beta …. Cerulean-Runt/Venus-CBFb-SMMHC FRET ratio 530/480, 1 h. inhibition, % at 20 µM. 0.74% of 220,000 active;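 active means mean inhibition across duplicate retests at 20 µM reaching about 50%, limit read from the data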;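 further: 0% = DMSO wells and 100% = wells with excess untagged CBFb-SMMHC; inhibitors lower the FRET ratio by blocking Runt binding to CBFb-SMMHC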
# Hck Nef conf = retest of Hck:Nef kinase inhibitor hits, confirmation, biochemical, Z-Lyte FRET, 384-well, p-Tyr peptide counterscreen. AID 463188, 2010. 28% of 1,300 active. shares compounds with Hck Nef HTS. Recombinant Hck-YEEI:Nef, Z-Lyte FRET kinase assay. calls only at 10 µM;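 active means average inhibition of at least 50%, with Z-scores no higher than 3 in both the phospho-tyrosine peptide and fluorescence counterscreens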
# Active calls of the source: *; i = inactive; ? = inconclusive; nt = no result given; + = active, no number.
SMILES,M18AAP inhibitor,RanGTP-Imp inh,Runt-CBFb FRET,Hck Nef HTS,RBBP9 inh,Runt-SMMHC FRET,Hck Nef conf
CCCN1C(=O)/C(=c2\sc3nc(=O)c(Cc4ccc(C)cc4)nn3c2=O)c2ccccc21,-30,3,5,52*,-5,-1,i
CCCn1c(=NC(=O)c2ccco2)c(C(=O)OCC)cc2c(=O)n3ccccc3nc21,27,116*,19,63*,0,56*,i
O=C1N=c2ccccc2=C1c1sc(Nc2ccc(O)cc2)nc1O,4,nt,-10,87*,-5,-3,+
c1ccc(SSc2ccccc2)cc1,0,0,15,-8,0,32,nt
S=c1[nH]nc(-c2cc(-c3ccccc3)n[nH]2)n1/N=C/c1c(Cl)cccc1Cl,16,-1,13,72*,-4,11,+
CC(C)N1CCC2(CC1)C(C#N)=C(N)NC(S)=C2C#N,12,-5,29,2,1,64*,nt
COc1ccc(S(=O)(=O)N(C)c2ccc(C(=O)N3CCCCC3)cc2)cc1,-5,-3,nt,nt,nt,nt,nt
Cc1csc(Nc2cccc3ccccc23)n1,7,1,2,19,-1,0,nt
Cc1cccn2c(=O)c3cc(C(=O)N4CCOCC4)n(C)c3nc12,-12,4,nt,nt,nt,nt,nt
COc1ccc(CN2C(=O)CC(C(=O)NCCc3ccc(S(N)(=O)=O)cc3)SC2=Nc2ccccc2)cc1 (stereo unspecified),-4,-1,-5,17,-6,-4,nt
C/C(=N\NC(=O)c1ccc(OC2OCCOC2Oc2ccc(C(=O)N/N=C(\C)c3ccncc3)cc2)cc1)c1ccncc1 (stereo unspecified),1,-7,-3,61*,-3,0,i
COCCN1C2=C(C(=O)CC(C)(C)C2)C(c2ccc(O)c(OC)c2)C2=C1CC(C)(C)CC2=O,8,3,nt,nt,nt,nt,nt
COc1ccc(-c2cc(=O)oc3cc(OCC(=O)c4cccc([N+](=O)[O-])c4)ccc23)cc1,-1,6,5,80*,2,20,i
Cc1ccc(CNS(=O)(=O)c2c(C(=O)N3CCCCC3)c(C)n(C)c2C)o1,-5,0,nt,nt,nt,nt,nt
Oc1[nH]c2ccccc2c1N=Nc1ncnc2c1oc1ccccc12,1,-6,-2,56*,-3,-11,i
O=S1(=O)N(Cc2ccccc2F)CCCN1Cc1c(F)cccc1Cl,12,-2,nt,nt,nt,nt,nt
COc1ccc(-n2c(N)cc(=O)[nH]c2=O)cc1,3,6,0,52*,-4,0,i
O=[N+]([O-])c1ccc(S(=O)(=O)NCC2COc3ccccc3O2)cc1 (stereo unspecified),-3,187*,nt,nt,nt,nt,nt
CCOC(=O)c1[nH]c2ccccc2c1NC(=S)Nc1cc(C)ccc1C,14,-15,-2,57*,3,-6,i
Cc1ccccc1Nc1ncnc2c1cnn2-c1ccccc1,1,-1,1,56*,-10,2,+
COc1ccc(C2CC(c3ccccc3)=NN2c2ccc(C(N)=O)cc2)cc1 (stereo unspecified),-1,11,nt,nt,nt,nt,nt
